Data set [1] has as its system HEK293. The data set can be described thus: Activation of GAL4 fused human RXR expressed in HEK293 cells at 10 uM after 24 hrs by luciferase reporter gene assay.
Data set [2] can be described thus: Agonist activity at LXR in human HepG2 cells assessed as upregulation of SREBP1c mRNA levels at 10 uM after 6 hrs by qPCR analysis. In kind it is cell-based. In outline:
(§1)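 HepG2 cells treated with ligand (10 μM). Total RNA was extracted with TRIZOL; 2 µg was reverse-transcribed (1 h, 42 °C). SREBP1c, FASN and SCD1 transcripts were measured by qPCR. Mean ± SD of three biological samples; ANOVA with Dunnett's test.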

The target of data set [3] is T1, Oxysterols receptor LXR-beta (Homo sapiens, UniProt P55055).
T1 sequence (P55055 whole entry): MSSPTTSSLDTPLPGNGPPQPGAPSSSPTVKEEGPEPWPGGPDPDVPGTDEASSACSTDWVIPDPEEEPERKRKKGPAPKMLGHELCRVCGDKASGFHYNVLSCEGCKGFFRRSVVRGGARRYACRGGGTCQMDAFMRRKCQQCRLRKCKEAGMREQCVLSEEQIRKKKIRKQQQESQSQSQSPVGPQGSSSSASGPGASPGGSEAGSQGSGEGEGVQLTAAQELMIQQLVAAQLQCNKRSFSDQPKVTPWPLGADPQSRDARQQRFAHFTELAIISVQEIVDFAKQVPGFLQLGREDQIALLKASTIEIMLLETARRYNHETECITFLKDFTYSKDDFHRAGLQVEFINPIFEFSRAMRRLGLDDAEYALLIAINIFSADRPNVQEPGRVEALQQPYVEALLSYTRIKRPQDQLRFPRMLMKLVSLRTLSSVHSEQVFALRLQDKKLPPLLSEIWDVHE
The data set can be described thus: Activation of GAL4 fused human LXR beta expressed in HEK293 cells after 24 hrs by luciferase reporter gene assay. It counts as cell-based. In outline: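 HEK293 cells (4x10⁴/well), grown in DMEM with 10% FBS at 37 °C under 5% CO₂, transiently co-transfected with pMH100X4-TK-luc, Renilla and the Gal4-LXR-α or Gal4-LXR-β plasmid. Dosing began 6 h after transfection and lasted 24 h, at 32, 16, 8, 4, 2 and 1 μM. Dual luciferase read-out. EC50 came from dose-response curves, averaged over three to five independent experiments, ± SD.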

Data set [4] is described as follows: Agonist activity at LXR in human HepG2 cells assessed as upregulation of SCD1 mRNA levels at 10 uM after 6 hrs by qPCR analysis. It counts as cell-based. The essentials:
as §1

Data set [5] is described as follows: Agonist activity at LXR in human HepG2 cells assessed as upregulation of FASN mRNA levels at 10 uM after 6 hrs by qPCR analysis. It counts as cell-based. The essentials:
as §1

The target in data set [6] is T2, Peroxisome proliferator-activated receptor gamma (Homo sapiens) (UniProt P37231).
T2 sequence (whole entry): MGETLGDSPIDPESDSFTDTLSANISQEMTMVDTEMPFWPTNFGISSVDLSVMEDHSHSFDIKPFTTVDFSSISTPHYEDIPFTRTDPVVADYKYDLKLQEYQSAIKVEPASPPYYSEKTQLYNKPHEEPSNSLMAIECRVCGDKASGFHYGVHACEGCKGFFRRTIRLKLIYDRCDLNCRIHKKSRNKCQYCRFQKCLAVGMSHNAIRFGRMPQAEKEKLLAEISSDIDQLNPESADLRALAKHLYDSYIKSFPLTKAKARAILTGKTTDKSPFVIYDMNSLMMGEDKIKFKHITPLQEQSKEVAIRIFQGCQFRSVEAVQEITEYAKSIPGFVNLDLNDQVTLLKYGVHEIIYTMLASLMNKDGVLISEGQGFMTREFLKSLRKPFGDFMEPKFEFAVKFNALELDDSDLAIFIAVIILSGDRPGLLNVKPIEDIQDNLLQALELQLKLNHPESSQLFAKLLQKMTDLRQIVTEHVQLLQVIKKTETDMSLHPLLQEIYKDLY
As to the kind of experiment: Activation of GAL4 fused human PPARgamma expressed in HEK293 cells at 10 uM after 24 hrs by luciferase reporter gene assay.

A short description of data set [7]: Agonist activity at LXR in human U937 cells assessed as upregulation of FASN mRNA levels at 10 uM after 6 hrs by qPCR analysis. In kind it is cell-based. The essentials: (§2)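 U937 cells, 3x10⁶ in 10 ml RPMI with 10% FBS, differentiated with PMA 10 ng/ml for 72 h at 37 °C, then treated with ligand (10 μM) for 6 h. Total RNA was isolated with TRIZOL; 2 µg was reverse-transcribed for 1 h at 42 °C. Transcripts were measured by qPCR. Mean ± SD of three biological samples; ANOVA with Dunnett's test.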
Background: Real-time PCR tracks product formation cycle by cycle.

For data set [8], the species on record is Homo sapiens. The data set can be described thus: Agonist activity at LXR in human U937 cells assessed as upregulation of ABCA1 mRNA levels at 10 uM after 6 hrs by qPCR analysis. In kind it is cell-based. The essentials: as §2
Data set [9] can be described thus: Agonist activity at LXR in human U937 cells assessed as upregulation of SCD1 mRNA levels at 10 uM after 6 hrs by qPCR analysis relative to control. In kind it is cell-based. The following applies: for Activity: human, 6 h, 10 µM; for fold induction at 10 µM: Homo sapiens, U-937, 6 h, read-out: FC. The essentials:
as §2

Data set [10] in a line: Agonist activity at LXR in human U937 cells assessed as upregulation of SREBP1c mRNA levels at 10 uM after 6 hrs by qPCR analysis. It counts as cell-based. In outline: as §2
For data set [11], the target named is T3, Oxysterols receptor LXR-alpha (Homo sapiens) (UniProt Q13133).
T3 sequence (whole entry): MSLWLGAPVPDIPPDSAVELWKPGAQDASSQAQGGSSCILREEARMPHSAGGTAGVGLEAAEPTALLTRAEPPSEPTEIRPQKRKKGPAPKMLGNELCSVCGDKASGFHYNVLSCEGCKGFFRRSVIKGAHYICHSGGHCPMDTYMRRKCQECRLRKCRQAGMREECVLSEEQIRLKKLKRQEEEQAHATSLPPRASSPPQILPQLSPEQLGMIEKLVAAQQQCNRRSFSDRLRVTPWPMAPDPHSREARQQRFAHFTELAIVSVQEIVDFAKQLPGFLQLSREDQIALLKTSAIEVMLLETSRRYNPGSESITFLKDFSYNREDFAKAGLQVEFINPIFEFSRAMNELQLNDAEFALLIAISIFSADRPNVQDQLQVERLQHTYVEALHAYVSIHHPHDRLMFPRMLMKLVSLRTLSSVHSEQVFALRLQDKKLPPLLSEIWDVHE
The data set can be described thus: Activation of GAL4 fused human LXR alpha expressed in HEK293 cells after 24 hrs by luciferase reporter gene assay relative to 22R-HC. In kind it is cell-based. The essentials:
(§3)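 HEK293 cells carrying the Gal4-LXR-α or Gal4-LXR-β chimera plus the pMH100X4-TK-luc and Renilla reporters. Treatment started 6 h post-transfection and ran 24 h. Dual luciferase read-out. Efficacy is given as % of the response to 8 μM 22R-HC, ± SD, from three to five independent experiments.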

For data set [12], the species on record is Homo sapiens. The data set can be described thus: Agonist activity at LXR in human U937 cells assessed as downregulation of LPS-induced TNFalpha mRNA expression at 10 uM after 6 hrs by qPCR analysis. In kind it is cell-based. In outline: (§4)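 PMA-differentiated U937 cells (10 ng/ml PMA, 72 h) were given LPS 100 ng/ml together with compound (10 μM) for 6 h. CCL2 and TNFα mRNA were measured by qPCR after TRIZOL RNA extraction and reverse transcription. Three biological samples per group, mean ± SD.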

The target of data set [13] is T4, Oxysterols receptor LXR-beta (Homo sapiens) (UniProt P55055).
T4 sequence (whole entry): T1 sequence (P55055 whole entry)
The data set can be described thus: Activation of GAL4 fused human LXR beta expressed in HEK293 cells after 24 hrs by luciferase reporter gene assay relative to 22R-HC. It counts as cell-based. In outline:
as §3

For data set [14], the species on record is Homo sapiens. The data set can be described thus: Agonist activity at LXR in human U937 cells assessed as downregulation of LPS-induced CCL2 mRNA expression at 10 uM after 6 hrs by qPCR analysis. It counts as cell-based. In outline:
as §4

The source made the active and inactive calls. The calls are words filed in the database; no cut-off is given here.

Regarding `CC(C)[C@@H](C)[C@H](O)C[C@@H](C)[C@H]1CC[C@H]2C3=CC=C4C[C@@H](O)CC[C@]4(C)[C@H]3CC[C@]12C`, the outcome in data set [1] and in data set [6] was inactive. The Activity result in data set [2], in [4], in data set [5], in data set [7], in data set [9] and in data set [10] was “Not Active” throughout. In data set [3], the EC50 result is recorded as “Not Active”. Also, the outcome in data set [8] was Active. In addition, the Efficacy in data set [11] is 63.9%.

Consider `CC(C)[C@@H](C)CC(=O)[C@@H](C)[C@H]1CC[C@H]2C3=CC=C4C[C@@H](O)CC[C@]4(C)[C@H]3CC[C@]12C`, for which the result in data set [1] and in [6] was inactive. Further, the Activity result in [2], in data set [4], in data set [5], in [7], in [9] and in [10] was “Not Active” in each case. Besides, the EC50 result in [3] is “Not Active”. The result in data set [8] was Active. In [11], this compound had an Efficacy of 70.2%.

Turning to `CC[C@@H](C(C)C)[C@H]1O[C@@H]1[C@@H](C)[C@H]1CC[C@H]2[C@@H]3CC=C4C[C@@H](O)CC[C@]4(C)[C@H]3CC[C@]12C`, the result in [1] and in data set [6] was inactive. The Activity result is reported as “Active” in [2]; “Not Active” in data set [4]; “Not Active” in data set [5]; “Not Active” in data set [7]; “Not Active” in data set [9]; “Not Active” in data set [10]. The outcome in data set [12] and in data set [8] was Active. Moreover, the Efficacy in [13] came out at 142%; in [11], 489%.

Consider `CC(C)[C@@H](C)[C@@H]1O[C@H]1[C@@H](C)[C@H]1CC[C@H]2C3=CC=C4C[C@@H](O)CC[C@]4(C)[C@H]3CC[C@]12C`, for which the outcome in [14] and in data set [8] was Active. Besides, the result in data set [1] and in data set [6] was inactive. The Activity entry is “Active” in data set [2]; “Not Active” in data set [4]; “Not Active” in data set [5]; “Not Active” in data set [7]; “Not Active” in data set [10]. Also, in data set [9], the fold induction at 10 µM was less than 2. Moreover, the Efficacy in data set [13] was 48.5%; in data set [11], 51.7%.

For `CC[C@H](C(=O)C[C@@H](C)[C@H]1CC[C@H]2[C@@H]3CC=C4C[C@@H](O)CC[C@]4(C)[C@H]3CC[C@]12C)C(C)C`, the outcome in data set [1] and in data set [6] was inactive. Moreover, the Activity result in [2], in [4], in data set [5], in [7] and in data set [10] was “Not Active” in each case. Besides, the result in [12] and in data set [8] was Active. For the same compound, in [9], the fold induction at 10 µM is less than 2. The Efficacy in [13] is 46.4%; in [11], 12.4%.

As for `CC[C@@H](C(C)C)[C@@H]1O[C@H]1[C@@H](C)[C@H]1CC[C@H]2[C@@H]3CC=C4C[C@@H](O)CC[C@]4(C)[C@H]3CC[C@]12C`, the outcome in [1] and in data set [6] was inactive. Also, the Activity entry in data set [2], in [4], in data set [5], in data set [7], in data set [9] and in [10] was “Not Active” each time. Further, the result in data set [8] was Active. For the same compound, the results for the Efficacy in data set [13] and in data set [11] were 36.3% and 56.8%, respectively.

As to `CC(C)[C@@H](C)C(=O)C[C@@H](C)[C@H]1CC[C@H]2C3=CC=C4C[C@@H](O)CC[C@]4(C)[C@H]3CC[C@]12C`, the result in [1] and in data set [6] was inactive. Moreover, the Activity entry in [2], in data set [4], in [5], in [7], in data set [9] and in data set [10] was “Not Active” each time. The EC50 entry in [3] is given as “Not Active”. Besides, the outcome in data set [8] was Active. Moreover, the Efficacy in data set [11] was 151%.

Regarding `O=S(=O)(c1ccccc1)N(CC(F)(F)F)c1ccc(C(O)(C(F)(F)F)C(F)(F)F)cc1` [T091317], the outcome in data set [14] and in data set [8] was Active. The Activity entry in data set [2] is “Not Active”; in data set [4], “Not Active”; in [5] it was “Not Active”; in [7], “Not Active”; in [9], “Not Active”; in [10], “Active”.

The values are drawn from ChEMBL document CHEMBL4038329, “Side-Chain Modified Ergosterol and Stigmasterol Derivatives as Liver X Receptor Agonists” (J Med Chem, 2017).
